The full list was thinned out, with hits kept by preference.
Tcruzi prolif: blocks T. cruzi growth in NIH3T3 culture; 77,000 compounds, 5.9% hits; inhibition, % at 8.34 µM; T. cruzi beta-gal in NIH3T3, GalScreen luminescence, 90 h;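 active means mean inhibition above about 93%, with at least 55% of replicates each passing it, limit read from the data, passing the limit was not always enough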
IDH1 R132H inh: inhibitors of human IDH1 R132H; O75874; IDH1 R132H reductase, diaphorase/resazurin fluorescence, 60 min; inhibition, % at 10 µM; 70,000 compounds, 0.18% hits; AID 624101; in the data active means inhibition above about 34%;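 further: 0% = DMSO and 100% = no enzyme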
GASC1 inh: KDM4C (human) demethylase inhibition; AID 720574; Q9H3R0; inhibition, % at 12.5 µM; 96,000 compounds, 0.15% hits; GST-KDM4C 2-372, H3K9me3 peptide, LANCE TR-FRET;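 active means mean replicate inhibition above about 25%, with at least 55% of replicates also reaching it, limit read from the data, passing the limit was not always enough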
Target sequence (Q9H3R0 2-372 limits assumed): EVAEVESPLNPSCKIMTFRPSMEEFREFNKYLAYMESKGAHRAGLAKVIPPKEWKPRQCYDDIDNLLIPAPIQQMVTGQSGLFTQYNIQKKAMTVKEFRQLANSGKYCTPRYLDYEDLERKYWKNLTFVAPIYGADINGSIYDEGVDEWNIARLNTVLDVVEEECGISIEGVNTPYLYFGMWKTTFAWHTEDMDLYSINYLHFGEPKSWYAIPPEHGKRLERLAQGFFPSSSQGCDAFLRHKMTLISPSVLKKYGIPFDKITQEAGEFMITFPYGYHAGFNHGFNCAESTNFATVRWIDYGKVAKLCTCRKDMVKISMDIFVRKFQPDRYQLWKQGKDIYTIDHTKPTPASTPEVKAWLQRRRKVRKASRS
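Test system: N-terminal GST-fused human GASC-1 (KDM4C) fragment, residues 2-372; quantity: GASC-1 enzyme at 10 nM final in reaction; dosing: single dose; schedule: 30 min demethylation and 1 h detection at room temperature; signal: LANCE TR-FRET, excitation 340 nm, emissions 618 and 671 nm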
Starred values were filed as active, the others as inactive; . = no result given; ! = a repeat was not active.

SMILES | Tcruzi prolif | IDH1 R132H inh | GASC1 inh
CC(C)CC#Cc1ccc2c(c1)O[C@H](CN(C)C(=O)Cc1cccnc1)[C@H](C)CN([C@H](C)CO)S2(=O)=O | . | 52* | 2
O=C(C[C@H]1C=C[C@@H](NC(=O)CC2CC2)[C@@H](CO)O1)NCc1ccccc1 | . | . | 0
C[C@@H](NC(=O)C[C@H]1CC[C@H](NC(=O)CN2CCOCC2)[C@@H](CO)O1)c1ccccc1 | -24 | 0 | 0
C[C@@H]1CN([C@@H](C)CO)C(=O)Cc2cc(NC(=O)CCC(F)(F)F)ccc2O[C@@H]1CN(C)S(=O)(=O)c1cn(C)cn1 | -3 | 2 | 3
COc1cccc(NC(=O)N[C@@H]2C=C[C@H](CC(=O)Nc3ccccc3)O[C@@H]2CO)c1 | . | . | 1
CC(C)CC#Cc1ccc2c(c1)O[C@@H](CN(C)C(=O)Cc1cccnc1)[C@H](C)CN([C@H](C)CO)S2(=O)=O | . | 38* | -1
COc1cccc(-c2cn(CC[C@@H]3CC[C@H](NC(=O)CC4CC4)[C@@H](CO)O3)nn2)c1 | 4 | 7 | 55*
CNC[C@@H]1OCCCC[C@@H](C)Oc2ccc(NC(=O)c3ccncc3)cc2C(=O)N([C@H](C)CO)C[C@H]1C | 24 | 3 | .
N#Cc1ccc(-c2ccc(C3[C@@H]4CN(C(=O)c5ccncc5)C[C@H]3N4)cc2)cc1 (stereo not given in full) | . | . | 39*!
C[C@@H]1CCCCO[C@@H](CN(C)C(=O)C2CCCCC2)[C@H](C)CN([C@H](C)CO)C(=O)c2cc(NC(=O)Nc3ccc4c(c3)OCO4)ccc2O1 | 107* | 2 | -1
CC(C)CC#Cc1ccc2c(c1)O[C@H](CN(C)C(=O)Cc1cccnc1)[C@@H](C)CN([C@@H](C)CO)S2(=O)=O | . | 54* | 3
COc1cccc(S(=O)(=O)N2CC3(CN(C(=O)Nc4ccc(F)cc4)[C@@H](CO)c4[nH]c5cc(OC)ccc5c43)C2)c1 | . | . | -1
CCC(=O)N[C@@H]1CC[C@H](CCn2cc(-c3cccc(OC)c3)nn2)O[C@@H]1CO | -41 | 0 | 29*
COc1ccc(S(=O)(=O)Nc2ccc3c(c2)C(=O)N([C@@H](C)CO)C[C@H](C)[C@H](CN(C)CC2CCCCC2)OCCCC[C@@H](C)O3)cc1 | 38 | . | 1
Cc1ccc(S(=O)(=O)N(C)C[C@@H]2OCCCC[C@H](C)Oc3ccc(N(C)C)cc3C(=O)N([C@H](C)CO)C[C@H]2C)cc1 | 88 | -2 | 0
O=C(C[C@H]1C=C[C@@H](NC(=O)Nc2cc(F)ccc2F)[C@H](CO)O1)NCc1ccc2c(c1)OCO2 | 75 | 0 | -2
CCC(=O)N1CC[C@@H]2[C@H](CO)Nc3ccc(-c4cccc(C#N)c4)cc3[C@@H]21 | 57 | . | -1
O=S(=O)(c1cccs1)N1CCCCN2[C@H](CO)[C@H](c3ccc(C4=CCCC4)cc3)[C@H]2C1 | 76 | . | -1
C[C@@H](NC(=O)C[C@H]1C=C[C@H](NC(=O)Nc2ccc3c(c2)OCO3)[C@H](CO)O1)c1ccccc1 | -4 | 0 | 1
O=C(c1cccc(F)c1)N1CC(=O)N2[C@H](CO)[C@@H](c3ccc(/C=C/c4ccccc4)cc3)[C@H]2C1 | . | . | -1
O=C(C[C@@H]1CC[C@H]2[C@@H](COC[C@H](O)CN2Cc2ccc3c(c2)OCO3)O1)Nc1ccccc1 | 41 | . | 1
CCCC#Cc1cnc2c(c1)C(=O)N([C@@H](C)CO)C[C@@H](C)[C@H](CN(C)Cc1ccccc1F)O2 | 35 | -1 | 1
C/C=C/c1cnc2c(c1)C(=O)N([C@H](C)CO)C[C@H](C)[C@@H](CN(C)Cc1ccc3c(c1)OCO3)O2 | . | 0 | 1
C[C@@H]1CCCCO[C@@H](CN(C)C(=O)c2ccccc2)[C@H](C)CN([C@H](C)CO)C(=O)c2cc(NC(=O)Nc3cccc4ccccc34)ccc2O1 | 102* | . | 2
CCc1ccc(NC(=O)CSc2nc(C)cc(C)n2)cc1 | . | 0 | .
SMILES | Tcruzi prolif | IDH1 R132H inh | GASC1 inh
COc1cccc(S(=O)(=O)Nc2ccc3c(c2)OC[C@@H](C)NC[C@H](C)[C@@H](OC)CN(C)C3=O)c1 | 75 | 0 | 0
Cc1ccc(-c2ccc3c(c2)O[C@@H](CN(C)C(=O)NC(C)C)[C@@H](C)CN([C@@H](C)CO)S3(=O)=O)cc1 | 70 | -1 | 0
O=C(O)C[C@@H]1C[C@@H]2c3cc(NC(=O)Nc4ccc(C(F)(F)F)cc4)ccc3O[C@@H]2[C@@H](CO)O1 | -70 | 50* | 34*
O=S(=O)(Nc1cccnc1)c1cccc(S(=O)(=O)c2ccc(Cl)c(Cl)c2)c1 | . | 47* | .
C[C@@H]1CN([C@@H](C)CO)C(=O)c2cc(NC(=O)Cn3cnnn3)ccc2O[C@@H]1CN(C)C | . | 1 | 1
OC[C@@H]1[C@@H](c2ccc(-c3ccccc3F)cc2)[C@H]2CN(Cc3cncnc3)CCCCN12 | 46 | . | 0
Cn1cnc(CCNC(=O)C[C@@H]2CC[C@@H]3[C@H](COC[C@@H](O)CN3C(=O)Nc3ccc(C(F)(F)F)cc3)O2)c1 | 11 | . | 0

Bioassay records: PubChem, Broad Institute
